Rpn11 block: Rpn11 (PSMD14) deubiquitinase inhibitors, primary screen, biochemical, fluorescence polarization, uHTS. 26S proteasome non-ATPase regulatory subunit 14 (Homo sapiens), O00487. human 26S proteasome, Ub4-pepOG fluorescence polarization; 20S core pre-blocked with epoxomicin. calls only at 20 µM. actives 0.59% (n = 360,000). AID 588493, 2011;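 active means inhibition at 20 µM, scaled to each plate's controls, above about 33%, limit read from the data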
HNF4A DNA FP: change in binding of human HNF4A to DNA, primary screen, biochemical, fluorescence polarization, FITC-DNA; Hepatocyte nuclear factor 4-alpha (Homo sapiens), P41235; 1 h; activity change, % at 10 µM; actives 0.3% (n = 360,000); in the data active means activity change above about 30%, passing the limit was not always enough
Target sequence (P41235 whole entry, looked up): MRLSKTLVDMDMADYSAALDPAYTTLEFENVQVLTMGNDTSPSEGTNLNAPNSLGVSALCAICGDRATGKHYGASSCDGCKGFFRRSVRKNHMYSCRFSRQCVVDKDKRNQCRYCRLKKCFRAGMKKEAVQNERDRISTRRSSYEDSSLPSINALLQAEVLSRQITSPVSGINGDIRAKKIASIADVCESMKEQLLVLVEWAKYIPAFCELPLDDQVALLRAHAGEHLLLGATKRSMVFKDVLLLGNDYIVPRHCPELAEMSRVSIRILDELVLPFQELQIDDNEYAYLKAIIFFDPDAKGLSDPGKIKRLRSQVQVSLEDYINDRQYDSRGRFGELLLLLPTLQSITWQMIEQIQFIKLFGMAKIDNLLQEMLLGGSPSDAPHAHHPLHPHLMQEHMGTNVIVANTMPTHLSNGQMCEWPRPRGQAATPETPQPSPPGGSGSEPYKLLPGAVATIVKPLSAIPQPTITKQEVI
PKA-R1A act: activators of PKA-R1A holoenzyme, primary screen, biochemical, fluorescence polarization, Cy5-IP20, bovine R1A, mouse PKAc | actives 0.083% (n = 340,000) | cAMP-dependent protein kinase type I-alpha regulatory subunit (Bos taurus) + … | PKA-R1A dissociation; scaled: DMSO 0%, 113 µM cGMP 100% | activation, % at 11.4 µM | AID 504707, 2011;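 active means percent activation above the mean of all tested compounds plus 3 SD, cut at about 19% in these data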;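 further: higher means more PKAc released from R1A so a rise in polarization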
PKA-R2B activ: activators of PKA-R2B holoenzyme, primary screen, biochemical, fluorescence polarization, Cy5-IP20, human; PKA-R2B holoenzyme dissociation; R2B truncated from residue 108, S112A mutant; 0% DMSO only, 100% 113 µM cGMP; AID 504700, 2011; activation, % at 11.4 µM; cAMP-dependent protein kinase catalytic subunit beta (Homo sapiens) + cAMP-dependent …; actives 0.079% (n = 340,000);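 active means activation above a cutoff set at the mean over all compounds plus 3 SD, cut at about 18% in these data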;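 further: higher means more holoenzyme dissociation and a rise in polarization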
CSN deneddyl inh: inhibitors of CSN-mediated cullin deneddylation, primary screen, biochemical, fluorescence polarization, uHTS; COP9 signalosome complex subunit 5 (Homo sapiens), Q92905; Purified CSN, SCF-Nedd8-OG deneddylation; inhibition, % at 12.5 µM; actives 0.38% (n = 360,000); AID 651999, 2013;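 active means pattern-corrected inhibition above about 35%, with an unprinted fluorescence ratio check between 0.5 and 1.5, limit read from the data, passing the limit was not always enough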;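 further: 0% = enzyme with substrate and 100% = substrate without enzyme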
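Assay system: purified human Csn5 enzyme expressed in HEK293T cells; measure: % inhibition; also added: SCFSkp2-Nedd8OG substrate at 10 nM final; technique: fluorescence polarization; times: reaction 90 min, room temperature; medium: Tris buffer pH 7.5, NaCl, DTT, Tween-20, trehalose, ovalbumin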
TPT1 inh: Candida albicans TPT1 enzyme inhibitors, primary screen, biochemical, fluorescence polarization; tRNA 2'-phosphotransferase TPT1 (Candida albicans SC5314); recombinant caTPT1, FP RNA substrate dephosphorylation; inhibition, % at 5 µM; actives 0.81% (n = 300,000); AID 1962, 2009;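 active means inhibition above the mean of all tested compounds plus 3 SD, set per screening campaign, cut at about 24% in these data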;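 further: plate controls were DMSO alone for no effect and ferristatin control at 100 nM for full effect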
TPT1 inh confirm: Candida albicans TPT1 inhibitors, confirmation, biochemical, fluorescence polarization, triplicate. shares compounds with TPT1 inh. recombinant caTPT1, RNase T1 coupled. inhibition, % at 5 µM. actives 74% (n = 2,400). AID 2149, 2009;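 active means inhibition above the primary screen limit, the mean inhibition of all tested compounds plus 3 SD, cut at about 25% in these data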
RNase T1 counter: RNase T1 inhibitors, counter-screen for TPT1 inhibitor project, biochemical, fluorescence polarization | AID 2153, 2009 | inhibition, % at 5 µM | shares compounds with TPT1 inh | RNase T1 cleavage, 1536-well | actives 83% (n = 2,400);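 active means inhibition above the solvent-only control well mean plus 3 SD, limit set per screening run, cut at about 23% in these data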;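 further: plate controls were DMSO wells with enzyme for no effect and wells without RNase T1 for full effect; inhibitors block cleavage so intact labeled substrate keeps polarization high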
Starred values were filed as active, the others as inactive; i = inactive; . = no result shown. Rows were chosen to be rich in hits. Some 1.6% of all compounds tested hit in one or more screens of this group.

SMILES	Rpn11 block	HNF4A DNA FP	PKA-R1A act	PKA-R2B activ	CSN deneddyl inh	TPT1 inh	TPT1 inh confirm	RNase T1 counter
CCC(C)N1C(=O)/C(=C/c2ccc3c(c2)CCN3CCCCl)C(=O)NC1=S (stereo unspecified)	.	-10	3	-1	22	41*	56*	72*
CCCCn1c(=O)c(C=Nc2cc([N+](=O)[O-])ccc2OC)c(O)n(CCCCl)c1=O	i	8	-4	-6	5	74*	53*	67*
CCn1c(O)c(/C=N/NC(=O)c2ccccc2)c(=O)n(CC)c1=S	i	2	.	.	12	94*	26*	34*
COc1ccc2c(C)c(CC(=O)N3C[C@H]4C[C@@H](C3)c3cccc(=O)n3C4)c(=O)oc2c1	i	2	-12	-9	5	-4	.	.
Cc1ccc(Sc2ccc(C=C3C(=O)N(C)C(=O)N(C)C3=O)o2)cc1	i	0	-12	5	-5	6	.	.
O=[N+]([O-])c1cc2c(cc1CNCCc1ccc3c(c1)OCO3)OCO2	i	-4	0	7	-1	32*	6	10
O=C1NC(=O)N(Cc2ccccc2)C(=O)/C1=C\N1CCCc2ccccc21	i	0	-11	-8	7	29*	15	21
CCCCn1c(=O)c(C=Nc2ccc(Cl)cc2)c(O)n(Cc2ccco2)c1=O	.	-1	-8	-5	7	12	.	.
O=C1NC(=O)C(=CN2CCc3ccccc32)C(=O)N1	i	0	6	13	-1	4	.	.
C=CCN1C(=O)NC(=O)/C(=C/c2ccoc2)C1=O	i	-3	-3	-6	17	106*	10	17
CN1C(=O)C(=Cc2ccc(N3CCOCC3)o2)C(=O)N(C)C1=O	.	153	4	8	142	136*	148*	145*
C=CCNC(=S)/N=C/c1c(O)[nH]c(=O)[nH]c1=O	i	12	-7	-1	9	26*	14	23*
CN1C(=O)C(=Cc2ccc(N3CCCCCC3)o2)C(=O)N(C)C1=S	.	149	-13	-1	164	140*	118*	122*
CC1(C)OC(c2ccccc2)=C/C(=C/C=C2C(=O)NC(=S)NC2=O)O1	.	.	.	.	.	129*	77*	76*
CCCCSP1(=S)NCCCO1 (stereo unspecified)	i	4	6	1	3	2	.	.
CCC(=NCc1cccnc1)c1c(O)n(-c2ccc(C)cc2)c(=O)[nH]c1=O	i	-2	0	5	2	-1	.	.
CN1/C(=C\C=C2C(=O)NC(=S)NC2=O)C(C)(C)c2ccccc21	i	60	3	2	-105	.	.	.
CN1CCN(Cc2cn(C)c3ccccc23)CC1CCO (stereo unspecified)	i	1	-7	4	2	1	.	.
CC(C)n1c(=O)c(C=Nc2ccc(S(N)(=O)=O)cc2)c(O)n(Cc2ccco2)c1=O	i	5	-11	-19	5	42*	12	20

Source: PubChem BioAssay
